Measurements: PubChem BioAssay
Calls of active or inactive are those of the source.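 Rule for the calls, unless noted: active = inhibition above 20% together with a positive visual image hit; inconclusive = visual image hit but inhibition not above 20%; inactive = no visual image hit.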

Legend:
[1] = inhibitors of TNFa-induced NFkB p65 translocation, primary screen, imaging, HUVEC, MLSMR starter and 10KST1 sets (AID 438); settings: HUVEC TNFa-induced p65 nuclear translocation; cell count: measured here: nuclei count (cytotoxicity indicator), at 2.08 µM; inhibition: at 2 µM, stronger effect = higher value, 0% TNFa-plus-vehicle, 100% no-TNFa wells;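 note: compound added about 3h40 before a 20 min TNFalpha stimulation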;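 for inhibition: signal is the nuclear over cytoplasmic p65 intensity ratio per well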
[2] = reduction of polyQ htt aggregates in cells – imaging, exon1htt(103Q)mCFP cells, high-content imaging, primary screen (AID 483;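 active = visual image review flags a hit and inhibition of aggregation exceeds 20%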;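 note: compound exposure lasted 3 days before fixation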;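 for nuclei count: percent of the per-plate median nuclei count of sample wells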); settings: exon1htt(103Q)mCFP cell line, aggregate imaging, at 2 µM; inhibition of aggregation: stronger effect = higher value; nuclei count: measured here: cell count, toxicity
[3] = endothelial E-selectin expression blockers – imaging, HUVEC, immunofluorescence, MLSMR starter and 10KST1 sets, primary screen (AID 487;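 active = visually confirmed hit in the image check and inhibition above 20%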;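 for inhibition: signal is fraction of cell area covered by stained E-selectin grains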;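 for nuclei count: 100% = median nuclei count of all wells on the same plate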); settings: HUVEC TNFalpha-induced E-selectin immunofluorescence imaging, at 2 µM; inhibition: stronger effect = higher value; nuclei count: measured here: cell number, toxicity
[4] = target: Voltage-gated potassium channel subunit beta-2 (Rattus norvegicus) (UniProt P62483); experiment: inhibitors of rat Kvbeta2 reductase activity – biochemical, NADPH fluorescence, primary screen (AID 622;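 active = fluorescence slope higher than the sample average by over 3 SD, cut at about -0.22 in these data, passing the limit was not always enough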;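 note: slope of raw intensity against log time taken from 70 to 1610 s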); settings: recombinant KvBeta, 4-cyanobenzaldehyde reduction, at 10 µM, stronger effect = higher value
[5] = target: Voltage-gated potassium channel subunit beta-2 (Rattus norvegicus) (UniProt P62483); experiment: enhancers of rat Kvbeta2 NADPH turnover – biochemical, NADPH fluorescence, primary screen (AID 623;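 active = NADPH fluorescence slope more negative than the mean of all samples by about 3 SD, 99.7% confidence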;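 note: fluorescence intensity change per second fitted from 20 to 320 s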); settings: Recombinant KvBeta, NADPH fluorescence decrease slope, 10 min; at 10 µM; stronger effect = lower value
[6] = target: Muscarinic acetylcholine receptor M4 (Homo sapiens) (UniProt P08173); experiment: M4-linked GIRK flux change, two-sided – cell-based, HEK293 M4/GIRK, thallium flux, BTC-AM, M4 allosteric agonist project, primary screen (AID 625;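 active = fluorescence slope after compound addition differing from the mean of all tested samples at 99.7% confidence, mostly higher but some lower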;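 note: thallium influx through GIRK channels coupled to M4 in HEK293 cells with BTC-AM dye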); settings: at 10 µM, actives lie on both sides
In short: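 Material: M4/GIRK1/GIRK2 stable HEK293 cell line. Medium: pH 7.3 thallium assay buffer. Dosing: single compound concentration, 10 µM final. Schedule: 1 h dye loading, 2 min kinetic read. Measured by: kinetic fluorescence with BTC-AM dye. Read-out: post-addition slope, 15–24 s, of baseline-normalized fluorescence. Benchmarks: carbachol and DMSO controls.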

[7] = blockers of RIG-like receptor reporter activation – cell-based, Sendai virus stimulus, luciferase, 10K MLSCN set, TLR/RLR signaling modifier project, primary screen (AID 602276;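 active = inhibition at or above 50% at 10 µM; inactive = inhibition below 50%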;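 note: firefly luciferase from ISG56 promoter only with Renilla not read in this screen; 0% = Sendai virus plus DMSO and 100% = medium plus DMSO without virus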); settings: HEK293 RL24 IRF3 luciferase reporter, at 10 µM, stronger effect = higher value
[8] = TLR3 IRF3 reporter activation blockers – cell-based, poly I:C stimulus, luciferase, 10K MLSCN set, primary screen (AID 602277;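 active = inhibition of the reporter signal at or above 50%; inactive = inhibition below 50%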); settings: HEK293-TLR3 RL24 IRF3 luciferase reporter, at 10 µM, stronger effect = higher value

Muscarinic acetylcholine receptor M4 (Homo sapiens), sequence (P08173 whole entry, looked up): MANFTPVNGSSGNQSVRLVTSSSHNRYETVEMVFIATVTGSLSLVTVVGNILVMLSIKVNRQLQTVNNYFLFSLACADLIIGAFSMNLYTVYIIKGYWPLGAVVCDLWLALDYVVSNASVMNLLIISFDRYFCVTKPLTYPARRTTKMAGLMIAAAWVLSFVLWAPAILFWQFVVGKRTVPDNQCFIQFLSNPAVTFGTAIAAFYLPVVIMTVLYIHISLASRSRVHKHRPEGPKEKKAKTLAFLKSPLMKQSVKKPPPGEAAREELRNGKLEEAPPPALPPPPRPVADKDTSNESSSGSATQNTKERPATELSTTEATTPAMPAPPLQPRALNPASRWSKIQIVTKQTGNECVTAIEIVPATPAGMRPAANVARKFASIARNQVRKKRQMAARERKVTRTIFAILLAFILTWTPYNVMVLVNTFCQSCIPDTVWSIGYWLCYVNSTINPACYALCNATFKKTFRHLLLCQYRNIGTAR
Voltage-gated potassium channel subunit beta-2 (Rattus norvegicus), sequence (P62483 whole entry, looked up): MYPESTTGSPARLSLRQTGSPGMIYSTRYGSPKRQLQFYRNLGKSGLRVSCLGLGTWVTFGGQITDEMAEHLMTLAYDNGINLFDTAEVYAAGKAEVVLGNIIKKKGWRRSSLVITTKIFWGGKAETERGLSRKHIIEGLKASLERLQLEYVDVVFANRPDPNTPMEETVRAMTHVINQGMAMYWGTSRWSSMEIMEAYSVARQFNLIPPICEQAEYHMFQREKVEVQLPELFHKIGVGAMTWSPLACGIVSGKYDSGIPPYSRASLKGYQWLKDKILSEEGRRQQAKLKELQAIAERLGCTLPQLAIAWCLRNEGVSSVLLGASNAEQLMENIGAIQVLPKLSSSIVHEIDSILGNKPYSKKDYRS

SMILES: COc1cc(C2C3=C(CC(C)(C)CC3=O)Nc3c2c(=O)[nH]c(=O)n3Cc2ccccc2)ccc1O (stereo not drawn)
- cell count [1]: 271
- inhibition [1]: 15% (inactive)
- inhibition of aggregation [2]: -4.8% (inactive)
- nuclei count [2]: 104%
- inhibition [3]: -45.4% (inactive)
- nuclei count [3]: 114%
- fluorescence slope [4]: -0.463 (inactive)
- NADPH fluorescence slope [5]: -8e-05 (inactive)
- fluorescence slope [6]: 0.00547 (inactive)
- inhibition [7]: 9.34% (inactive)
- inhibition [8]: 5.06% (inactive)

SMILES: O=C(C1CCC1)N1CCc2cc(S(=O)(=O)Nc3ccc4c(c3)OCO4)ccc21
- cell count [1]: 606
- inhibition [1]: 10.1% (inactive)
- inhibition of aggregation [2]: 18.8% (inactive)
- nuclei count [2]: 92%
- inhibition [3]: 3.5% (inactive)
- nuclei count [3]: 137%
- fluorescence slope [4]: -0.391 (inactive)
- NADPH fluorescence slope [5]: -6.2e-05 (inactive)
- fluorescence slope [6]: 0.0066 (inactive)
- inhibition [7]: 7.48% (inactive)
- inhibition [8]: 13.6% (inactive)

SMILES: Cc1ccc2c(c1C)NC(C)CC2C (stereo not drawn)
- cell count [1]: 553
- inhibition [1]: 9.8% (inactive)
- inhibition of aggregation [2]: 5.9% (inactive)
- nuclei count [2]: 101%
- inhibition [3]: 35.5% (inactive)
- nuclei count [3]: 100%
- fluorescence slope [4]: -0.604 (inactive)
- NADPH fluorescence slope [5]: -2.8e-05 (inactive)
- fluorescence slope [6]: 0.0052 (inactive)
- inhibition [7]: 11.1% (inactive)
- inhibition [8]: 13.6% (inactive)

SMILES: CCOC(=O)CSc1nc2ccccc2c(=O)n1CCN1CCOCC1
- cell count [1]: 513
- inhibition [1]: -3.4% (inactive)
- inhibition of aggregation [2]: -7.1% (inactive)
- nuclei count [2]: 96.3%
- inhibition [3]: 4.2% (inactive)
- nuclei count [3]: 109%
- fluorescence slope [4]: -0.474 (inactive)
- NADPH fluorescence slope [5]: -1.3e-06 (inactive)
- fluorescence slope [6]: 0.00551 (inactive)
- inhibition [7]: -2.06% (inactive)
- inhibition [8]: 17.7% (inactive)

SMILES: COC(=O)c1c(NC(=O)C2CC=CCC2C(=O)O)sc(C(N)=O)c1C (stereo not drawn)
- cell count [1]: 654
- inhibition [1]: -2.4% (inactive)
- inhibition of aggregation [2]: 7.8% (inactive)
- nuclei count [2]: 96.4%
- inhibition [3]: -10.1% (inactive)
- nuclei count [3]: 113%
- fluorescence slope [4]: -0.495 (inactive)
- NADPH fluorescence slope [5]: -4.4e-05 (inactive)
- fluorescence slope [6]: 0.00475 (inactive)
- inhibition [7]: 0.24% (inactive)
- inhibition [8]: 11% (inactive)

SMILES: CCCS(=O)(=O)N1CCCC(C(=O)N2CCC(Cc3ccccc3)CC2)C1 (stereo not drawn)
- cell count [1]: 662
- inhibition [1]: -11.9% (inactive)
- inhibition of aggregation [2]: 5% (inactive)
- nuclei count [2]: 105%
- inhibition [3]: -82.7% (inactive)
- nuclei count [3]: 106%
- fluorescence slope [4]: -0.5 (inactive)
- NADPH fluorescence slope [5]: -0.000282 (inactive)
- fluorescence slope [6]: 0.00325 (inactive)
- inhibition [7]: 11.3% (inactive)
- inhibition [8]: 12.1% (inactive)

SMILES: CN(Cc1nc(-c2ccncc2)no1)S(=O)(=O)c1ccc(Br)cc1
- cell count [1]: 492
- inhibition [1]: -9.3% (inactive)
- inhibition of aggregation [2]: -5.7% (inactive)
- nuclei count [2]: 108%
- inhibition [3]: -56.8% (inactive)
- nuclei count [3]: 194%
- fluorescence slope [4]: -0.589 (inactive)
- NADPH fluorescence slope [5]: -3.3e-05 (inactive)
- fluorescence slope [6]: 0.01 (inactive)
- inhibition [7]: 4.91% (inactive)
- inhibition [8]: -6.05% (inactive)

SMILES: O=C(Nc1ccc(Cl)cc1)C1CC=CCC1C(=O)OCC(F)(F)C(F)F (stereo not drawn)
- cell count [1]: 628
- inhibition [1]: 8.2% (inactive)
- inhibition of aggregation [2]: 31.1% (inactive)
- nuclei count [2]: 88%
- inhibition [3]: -17.6% (inactive)
- nuclei count [3]: 96.7%
- fluorescence slope [4]: -0.319 (inactive)
- NADPH fluorescence slope [5]: -7e-05 (inactive)
- fluorescence slope [6]: 0.00812 (inactive)
- inhibition [7]: 11.2% (inactive)
- inhibition [8]: 3.19% (inactive)
